Here are results for 6 molecules from ChEMBL document CHEMBL1629571, “High prevalence of plasmid-mediated quinolone resistance determinants qnr, aac(6')-Ib-cr, and qepA among ceftiofur-resistant Enterobacteriaceae isolates from companion and food-producing animals” (2009).

≈ marks a conversion by molar mass, not a printed value.

Assay [1] concerns Klebsiella pneumoniae. As to the kind of experiment: Antimicrobial activity against Klebsiella pneumoniae D10 expressing aac(6')-Ib-cr, qnrB4, CTX-M-1G and DHA-1 genes by agar dilution method. The class given is functional. For orientation: In agar dilution the substance is mixed into plates at graded concentrations.
In assay [2] the test system is Citrobacter freundii. As to the kind of experiment: Antimicrobial activity against Citrobacter freundii D26 expressing qnrB6 and CTX-M-9G genes by agar dilution method. The class given is functional. The method, boiled down: (§1)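 Agar dilution MICs per CLSI guidelines, with E. coli ATCC 25922 as the quality-control strain. Isolates were ceftiofur-resistant (MIC ≥ 8 μg/ml) Enterobacteriaceae from diseased companion or food-producing animals in Guangdong, China. They were identified biochemically and with Biolog Microlog, and PMQR and β-lactamase genes were typed by PCR and sequencing.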

Assay [3] concerns Escherichia coli. As to the kind of experiment: Antimicrobial activity against Escherichia coli Du19 expressing qnrB6 and CTX-M-9G genes by agar dilution method. The assay is classed as functional. The method, boiled down:
as §1

The test system of assay [4] is Escherichia coli. As to the kind of experiment: Antimicrobial activity against Escherichia coli PA11 expressing aac(6')-Ib-cr, qnrS1 and qepA genes by agar dilution method. The class given is functional. In a few lines:
as §1

Assay [5] deals with Escherichia coli. Put plainly: Antimicrobial activity against Escherichia coli J53 by agar dilution method. The assay is classed as functional.
Assay [6] relates to Escherichia coli. Put plainly: Antimicrobial activity against Escherichia coli J53 transformed with pHND1 carrying DHA-1 gene by agar dilution method. The assay is classed as functional. In a few lines: (§2)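 Transconjugants came from liquid mating of qnr-positive donors into E. coli J53Azi^r. They were selected on tryptic soy agar with sodium azide (100 μg/ml) plus sulfamethoxazole (300 μg/ml) or ampicillin (100 μg/ml). MICs were determined by CLSI agar dilution, with E. coli ATCC 25922 as the quality control strain.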

Assay [7] relates to Escherichia coli. Put plainly: Antimicrobial activity against Escherichia coli J53 transformed with pHND2 carrying qnrB6 and CTX-M-9G genes by agar dilution method.
In assay [8] the test system is Escherichia coli. As to the kind of experiment: Antimicrobial activity against Escherichia coli J53 transformed with pHND3 carrying qnrB6 gene by agar dilution method. The assay is classed as functional. In a few lines: as §2
Assay [9] deals with Escherichia coli. Put plainly: Antimicrobial activity against Escherichia coli J53 transformed with pHNDU1 carrying qnrB6 gene by agar dilution method. The assay is classed as functional. The method, boiled down: as §2
The subject of assay [10] is Escherichia coli. As to the kind of experiment: Antimicrobial activity against Escherichia coli J53 transformed with pHNPA1 carrying qnrB6 gene by agar dilution method.
In assay [11] the test system is Klebsiella pneumoniae. Put plainly: Antimicrobial activity against Klebsiella pneumoniae D24 expressing qnrB6 and CTX-M-9G genes by agar dilution method.
For assay [12], the system named is Klebsiella pneumoniae. As to the kind of experiment: Antimicrobial activity against Klebsiella pneumoniae D10 expressing aac(6')-Ib-cr, qnrB4, CTX-M-1G and DHA-1 genes by Etest. The assay is classed as functional.
The subject of assay [13] is Escherichia coli. Put plainly: Antimicrobial activity against Escherichia coli J53 transformed with pHND1 carrying DHA-1 gene by Etest. The class given is functional.
For assay [14], the system named is Escherichia coli. Put plainly: Antimicrobial activity against Escherichia coli J53 transformed with pHND2 carrying qnrB6 and CTX-M-9G genes by Etest. The class given is functional.
The subject of assay [15] is Citrobacter freundii. Put plainly: Antimicrobial activity against Citrobacter freundii D26 expressing qnrB6 and CTX-M-9G genes by Etest. The assay is classed as functional.
The subject of assay [16] is Escherichia coli. As to the kind of experiment: Antimicrobial activity against Escherichia coli Du19 expressing qnrB6 and CTX-M-9G genes by Etest. The class given is functional.
The subject of assay [17] is Escherichia coli. As to the kind of experiment: Antimicrobial activity against Escherichia coli J53 transformed with pHNDU1 carrying qnrB6 gene by Etest. The class given is functional.
Assay [18] has as its system Escherichia coli. Put plainly: Antimicrobial activity against Escherichia coli PA11 expressing aac(6')-Ib-cr, qnrS1 and qepA genes by Etest. The class given is functional.

By MIC is commonly meant the lowest concentration found to suppress growth. A lower MIC goes with inhibition by little substance. Regarding `CO/N=C(\C(=O)N[C@@H]1C(=O)N2C(C(=O)[O-])=C(C[n+]3cccc4c3CCCC4)CS[C@H]12)c1csc(N)n1` [CEFQUINOME], the MIC with Klebsiella pneumoniae [1] was found to be 64 µg/mL (≈ 121 µM); against Citrobacter freundii [2] it was 64 µg/mL (≈ 121 µM); with Escherichia coli [3], 32 µg/mL (≈ 60.5 µM); in the assay on Escherichia coli [4], 64 µg/mL (≈ 121 µM); in the assay on Escherichia coli [5] it was 0.06 µg/mL (≈ 0.114 µM); against Escherichia coli [6] it was 0.06 µg/mL (≈ 0.114 µM). For the same molecule, the minimum inhibitory concentration (MIC) with Escherichia coli [7] amounted to 8 µg/mL (≈ 15.1 µM); against Escherichia coli [8], 0.06 µg/mL (≈ 0.114 µM); with Escherichia coli [9], 0.25 µg/mL (≈ 0.473 µM); with Escherichia coli [10], 0.25 µg/mL (≈ 0.473 µM); against Klebsiella pneumoniae [11] it was 64 µg/mL (≈ 121 µM).
On to `C[C@H]1COc2c(N3CCN(C)CC3)c(F)cc3c(=O)c(C(=O)O)cn1c23.C[C@H]1COc2c(N3CCN(C)CC3)c(F)cc3c(=O)c(C(=O)O)cn1c23.O` [LEVOFLOXACIN], for which the MIC against Klebsiella pneumoniae [12] was 16 µg/mL; against Escherichia coli [13] it was 0.25 µg/mL; with Escherichia coli [14], 0.25 µg/mL; in the assay with Citrobacter freundii [15], 2 µg/mL; with Escherichia coli [16], 16 µg/mL; against Escherichia coli [17] it was 2 µg/mL. For the same molecule, inhibition of growth in the assay on Escherichia coli [18] (MIC) required 128 µg/mL.
`CC1(C)S[C@@H]2[C@H](NC(=O)[C@H](N)c3ccccc3)C(=O)N2[C@H]1C(=O)O` [AMPICILLIN]: the minimal inhibitory concentration (MIC) was greater than 128 µg/mL in the assay on Klebsiella pneumoniae [1]; greater than 128 µg/mL with Citrobacter freundii [2]; greater than 128 µg/mL against Escherichia coli [3]; greater than 256 µg/mL against Escherichia coli [4]; greater than 128 µg/mL with Escherichia coli [6]; greater than 128 µg/mL with Escherichia coli [7]. Also, the minimum inhibitory concentration (MIC) against Escherichia coli [8] was greater than 128 µg/mL; in the assay on Escherichia coli [9], 64 µg/mL (≈ 183 µM); against Escherichia coli [10], greater than 256 µg/mL; in the assay on Klebsiella pneumoniae [11], greater than 128 µg/mL.
Turning to `COc1cc(Cc2cnc(N)nc2N)cc(OC)c1OC` [TRIMETHOPRIM], the minimal inhibitory concentration (MIC) was greater than 256 µg/mL in the assay on Klebsiella pneumoniae [1]; greater than 256 µg/mL against Citrobacter freundii [2]; greater than 256 µg/mL in the assay with Escherichia coli [3]; greater than 256 µg/mL in the assay on Escherichia coli [4]; 0.25 µg/mL (≈ 0.861 µM) against Escherichia coli [5]; greater than 256 µg/mL in the assay with Escherichia coli [6]. In addition, the MIC was greater than 256 µg/mL in the assay on Escherichia coli [7]; greater than 256 µg/mL with Escherichia coli [8]; 0.5 µg/mL (≈ 1.72 µM) in the assay on Escherichia coli [9]; greater than 256 µg/mL against Escherichia coli [10]; greater than 256 µg/mL against Klebsiella pneumoniae [11].
For `O=C(N[C@H](CO)[C@H](O)c1ccc([N+](=O)[O-])cc1)C(Cl)Cl` [CHLORAMPHENICOL], the minimum inhibitory concentration (MIC) with Klebsiella pneumoniae [1] was greater than 128 µg/mL; against Citrobacter freundii [2] it was 64 µg/mL (≈ 198 µM); against Escherichia coli [3], greater than 128 µg/mL; in the assay on Escherichia coli [4] it was greater than 256 µg/mL; in the assay with Escherichia coli [5], 8 µg/mL (≈ 24.8 µM); with Escherichia coli [6], greater than 128 µg/mL. The minimum inhibitory concentration (MIC) against Escherichia coli [7] is greater than 128 µg/mL; against Escherichia coli [8], 8 µg/mL (≈ 24.8 µM); in the assay on Escherichia coli [9], greater than 128 µg/mL; in the assay with Klebsiella pneumoniae [11] it was greater than 128 µg/mL.
Take `Cc1cc(NS(=O)(=O)c2ccc(N)cc2)no1` [SULFAMETHOXAZOLE]: the MIC is greater than 256 µg/mL with Klebsiella pneumoniae [1]; greater than 256 µg/mL against Citrobacter freundii [2]; greater than 256 µg/mL against Escherichia coli [3]; greater than 256 µg/mL in the assay on Escherichia coli [4]; 16 µg/mL (≈ 63.2 µM) against Escherichia coli [5]; greater than 256 µg/mL against Escherichia coli [6]. The MIC was greater than 256 µg/mL against Escherichia coli [7]; 4 µg/mL (≈ 15.8 µM) in the assay with Escherichia coli [8]; 128 µg/mL (≈ 505 µM) in the assay on Escherichia coli [9]; greater than 256 µg/mL against Escherichia coli [10]; greater than 256 µg/mL with Klebsiella pneumoniae [11].
